From ChEMBL document CHEMBL1165943, “Design and synthesis of new anticancer pyrimidines with multiple-kinase inhibitory effect” (Bioorg Med Chem, 2010)

Columns and labels:
Assay type in all cases: functional
[1] = system: CCRF-CEM; experiment: Cytotoxicity against human CCRF-CEM cells assessed as cell growth at 10 uM; conditions: Homo sapiens, CCRF-CEM; read-out: Activity
Procedure, shortened: (§1)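 Single-concentration screen at 10 μM across the 60-cell-line panel (nine tissue types); growth percentage recorded per cell line, with inhibition taken as 100 minus growth percentage.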

[2] = system: MOLT-4; experiment: Cytotoxicity against human MOLT4 cells assessed as cell growth at 10 uM; conditions: Homo sapiens, MOLT-4; read-out: Activity
Procedure, shortened: (§2)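 Single-dose screen at 10 μM across the 60-cell-line panel. Cells grown in RPMI 1640 with 5% FBS and 2 mM L-glutamine, seeded at 5,000–40,000 cells/well according to doubling time, and treated 24 h later. Exposure lasted 48 h at 37 °C, 5% CO₂. Adherent cells were fixed with cold TCA, suspension cells were fixed settled, and both were stained with SRB and read at 515 nm. Growth % was recorded, with inhibition % = 100 − growth %.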

[3] = Cytotoxicity against human […] cells assessed as cell growth at 10 uM; conditions: for growth at 10 µM: Homo sapiens, RPMI8266, read-out: Activity; procedure, shortened: as §2
[4] = system: SR; experiment: Cytotoxicity against human SR cells assessed as cell growth at 10 uM; conditions: for growth at 10 µM: Homo sapiens, SR, read-out: Activity; procedure, shortened: as §2
[5] = system: A549; experiment: Cytotoxicity against human A549 cells assessed as cell growth at 10 uM; conditions: Homo sapiens, A549; read-out: Activity; procedure, shortened: as §1
[6] = system: HOP-92; experiment: Cytotoxicity against human HOP92 cells assessed as cell growth at 10 uM; conditions: Homo sapiens, HOP-92; read-out: Activity; procedure, shortened: as §1
[7] = system: NCI-H460; experiment: Cytotoxicity against human NCI-H460 cells assessed as cell growth at 10 uM; conditions: Homo sapiens, NCI-H460; read-out: Activity; procedure, shortened: as §2
[8] = system: NCI-H522; experiment: Cytotoxicity against human NCI-H522 cells assessed as cell growth at 10 uM; conditions: Homo sapiens, NCI-H522; read-out: Activity; procedure, shortened: as §2
[9] = system: HCC 2998; experiment: Cytotoxicity against human HCC2998 cells assessed as cell growth at 10 uM; conditions: Homo sapiens, HCC 2998; read-out: Activity; procedure, shortened: as §1
[10] = system: SF-539; experiment: Cytotoxicity against human SF539 cells assessed as cell growth at 10 uM; conditions: Homo sapiens, SF-539; read-out: Activity; procedure, shortened: as §2
[11] = system: SNB-19; experiment: Cytotoxicity against human SNB19 cells assessed as cell growth at 10 uM; conditions: read-out: Activity; procedure, shortened: as §2
[12] = system: SNB-75; experiment: Cytotoxicity against human SNB75 cells assessed as cell growth at 10 uM; conditions: Homo sapiens, SNB-75; read-out: Activity; procedure, shortened: as §2
[13] = system: Malme-3M; experiment: Cytotoxicity against human MALME-3M cells assessed as cell growth at 10 uM; conditions: for growth at 10 µM: Homo sapiens, Malme-3M, read-out: Activity; procedure, shortened: as §2
[14] = system: MDA-MB-435; experiment: Cytotoxicity against human MDA-MB-435 cells assessed as cell growth at 10 uM; conditions: read-out: Activity; procedure, shortened: as §2
[15] = system: SK-MEL-5; experiment: Cytotoxicity against human SK-MEL-5 cells assessed as cell growth at 10 uM; conditions: for growth at 10 µM: Homo sapiens, SK-MEL-5, read-out: Activity; procedure, shortened: as §2
[16] = system: NCI/ADR-RES; experiment: Cytotoxicity against human NCI/ADR-RES cells assessed as cell growth at 10 uM; conditions: for growth at 10 µM: Homo sapiens, NCI/ADR-RES, read-out: Activity; procedure, shortened: as §2
[17] = system: 786-0; experiment: Cytotoxicity against human 786-0 cells assessed as cell growth at 10 uM; conditions: for growth at 10 µM: Homo sapiens, 786-0, read-out: Activity; procedure, shortened: as §1
[18] = system: A498; experiment: Cytotoxicity against human A498 cells assessed as cell growth at 10 uM; conditions: for growth at 10 µM: Homo sapiens, A498, read-out: Activity; procedure, shortened: as §1
[19] = system: CAKI-1; experiment: Cytotoxicity against human Caki1 cells assessed as cell growth at 10 uM; conditions: for growth at 10 µM: Homo sapiens, CAKI-1, read-out: Activity; procedure, shortened: as §1
[20] = system: RXF 393; experiment: Cytotoxicity against human RXF393 cells assessed as cell growth at 10 uM; conditions: for growth at 10 µM: Homo sapiens, RXF 393, read-out: Activity; procedure, shortened: as §2
[21] = system: TK-10; experiment: Cytotoxicity against human TK10 cells assessed as cell growth at 10 uM; conditions: for growth at 10 µM: Homo sapiens, TK-10, read-out: Activity; procedure, shortened: as §2
[22] = system: MCF7; experiment: Cytotoxicity against human MCF7 cells assessed as cell growth at 10 uM; conditions: for growth at 10 µM: Homo sapiens, MCF7, read-out: Activity; procedure, shortened: as §2
[23] = Cytotoxicity against human Hs 578T cells assessed as cell growth at 10 uM; conditions: read-out: Activity; procedure, shortened: as §1
[24] = system: BT-549; experiment: Cytotoxicity against human BT549 cells assessed as cell growth at 10 uM; conditions: for growth at 10 µM: Homo sapiens, BT-549, read-out: Activity; procedure, shortened: as §1
[25] = system: SN12C; experiment: Cytotoxicity against human SN12C cells assessed as cell growth at 10 uM; conditions: for growth at 10 µM: Homo sapiens, SN12C, read-out: Activity; procedure, shortened: as §2

SMILES | growth at 10 µM [1] [%] | growth at 10 µM [2] [%] | growth at 10 µM [3] [%] | growth at 10 µM [4] [%] | growth at 10 µM [5] [%] | growth at 10 µM [6] [%] | growth at 10 µM [7] [%] | growth at 10 µM [8] [%] | growth at 10 µM [9] [%] | growth at 10 µM [10] [%] | growth at 10 µM [11] [%] | growth at 10 µM [12] [%] | growth at 10 µM [13] [%] | growth at 10 µM [14] [%] | growth at 10 µM [15] [%] | growth at 10 µM [16] [%] | growth at 10 µM [17] [%] | growth at 10 µM [18] [%] | growth at 10 µM [19] [%] | growth at 10 µM [21] [%] | other results
c1ccc(-c2ccc(-c3ccnc(Nc4ccc(N(c5ccccc5)c5ccccc5)cc4)n3)cn2)cc1 | 73.1 | 91.2 | 110 | 38.7 | 77.1 | 151 | 84.4 | 94 | 112 | 84.2 | 135 | 102 | 65.2 | 98.5 | 118 | 125 | 71.5 | 96.2 | 83.7 | 113 | growth at 10 µM [20]: 99.4%; growth at 10 µM [22]: 96.6%; growth at 10 µM [23]: 76.8%; growth at 10 µM [24]: 102%
FC(F)(F)c1cc(Nc2nccc(-c3ccc(Nc4ccccc4)nc3)n2)cc(C(F)(F)F)c1 | 96.6 | 87.6 | 98.3 | 90 | 96.2 | 100 | 109 | 96.5 | 100 | 94.9 | 91.6 | 86.5 | 117 | 108 | 99.1 | 102 | 105 | 104 | 98 | 119 | growth at 10 µM [20]: 107%; growth at 10 µM [22]: 75.4%; growth at 10 µM [23]: 101%; growth at 10 µM [24]: 105%
Cc1cc(-c2cccnc2)nc(NC(=O)c2cccc(C(F)(F)F)c2)n1 | 94.8 | 96.6 | 98.6 | 106 | 97.4 | 107 | 103 | 91.9 | 99.3 | 99.3 | 90.8 | 93.5 | 105 | 100 | 99 | 91.2 | 95.2 | 93.9 | 83.6 | 102 | growth at 10 µM [20]: 90.8%; growth at 10 µM [25]: 95.3%; growth at 10 µM [22]: 91.5%; growth at 10 µM [23]: 107%; growth at 10 µM [24]: 97%
CC(=O)c1ccccc1-c1ccc(-c2ccnc(NC(=O)Nc3cc(C(F)(F)F)cc(C(F)(F)F)c3)n2)cn1 | 79.3 | 88.3 | – | – | 86.8 | 89.9 | 95.9 | 90.1 | 105 | 87 | 91.5 | 72 | – | 98.1 | – | – | – | – | – | – | Activity [3]: 98.17%; Activity [4]: 19.97%; Activity [13]: 105.41%; Activity [15]: 97.2%; Activity [16]: 87.74%; Activity [17]: 93.55%; Activity [18]: 106.93%; Activity [19]: 81.28%; Activity [20]: 104.4%; Activity [25]: 96.07%; Activity [21]: 102.3%; Activity [22]: 75.33%; Activity [24]: 90.06%
O=C(Nc1cc(C(F)(F)F)cc(C(F)(F)F)c1)Nc1nccc(-c2ccc(Nc3ccccc3)nc2)n1 | 96.8 | 96.6 | 102 | 84.6 | 105 | 116 | 103 | 94.3 | 109 | 96.4 | 109 | 90.1 | 151 | 129 | 107 | 108 | 112 | 107 | 102 | 123 | growth at 10 µM [25]: 106%; growth at 10 µM [22]: 99.6%; growth at 10 µM [23]: 102%; growth at 10 µM [24]: 111%
